Reference: ChEMBL document CHEMBL3045217, “Factors affecting the synergy of thiabendazole, sodium bicarbonate, and heat to control postharvest green mold of citrus fruit” (J Agric Food Chem, 2008)

What was measured:
Fruit [1] = experiment: Total drug residues in Citrus sinensis cvs. Salustiana (Salustiana oranges) fruit at 600 mg/L treated for 3 min at 50 degC postharvest measured after overnight incubation at 17 degC by GC analysis; assay type: ADME; conditions: 0.05 h
Outline: (§1)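 'Salustiana' oranges were water-washed, dried, dipped, then dried overnight at 17 °C in the dark. Unextracted fruit were used for total residues. Peel from five oranges was frozen at -18 °C. 5 g homogenized peel was extracted with 10 mL ethyl acetate/hexane (1/1) plus 2 g NaCl, shaken 30 min, then 1 mL of organic layer was dried under N2, redissolved in acetone, and run by GC without cleanup. Results are on a whole-fruit basis.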

Fruit [2] = experiment: Drug residues in Citrus sinensis cvs. Valencia late (Valencia oranges) at 400 mg/L treated for 1 min at 40 degC postharvest measured after 20 days of storage at 17 degC by GC analysis; assay type: ADME
Outline: (§2)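 'Valencia' oranges were dipped 1 min in TBZ at 600 mg/L (20 °C, ±0.5, 1 or 2% wt/vol SBC), 400 mg/L (40 °C, ±SBC) or 200 mg/L (50 °C, alone), then air-dried. They were sampled at 0, 10 and 20 days at 17 °C. Peel of five fruit was frozen, and 5 g of homogenate was extracted with ethyl acetate/hexane (1/1) plus NaCl. The extract was dried under N2, taken up in acetone and analysed by GC. Results are mg/kg on a whole-fruit basis.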

Fruit [3] = experiment: Drug residues in Citrus sinensis cvs. Valencia late (Valencia oranges) at 400 mg/L treated for 1 min at 40 degC postharvest measured after 20 days of storage at 17 degC in presence of 2% SBC by GC analysis; assay type: ADME; outline: as §2
Penicillium digitatum [4] = experiment: Fungicidal activity against Penicillium digitatum infected Valenica oranges assessed as fruit weight loss at 600 mg/L treated for 1 min at 20 degC postharvest at 20 hr after fungal conidial inoculation measured after 14 days of storage at 17 degC in presence of 1% SBC (water Rvb = 7.65%); assay type: functional
Penicillium digitatum [5] = experiment: (§3) Fungicidal activity against TBZ-sensitive Penicillium digitatum infected Valencia oranges assessed as postharvest green mold incidence at 400 mg/L treated for 1 min at 40 degC at 20 hr after fungal conidial inoculation measured after 7 days of storage at 20 degC in presence of 2% SBC (water Rvb = 14.2%); assay type: functional
Outline: (§4)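 Fruit were surface-disinfected in 1 g/L hypochlorite for 30 s, rinsed, dried, then wounded twice equatorially (2 mm × 2 mm rod). Inoculation was a 1 min dip in P. digitatum conidia, 1 × 10^5 conidia/mL final. Fruit were held 20 h at 20 °C and 90% RH, dipped 1 min (SBC wt/vol), and air-dried. Storage was 20 °C, 90% RH. Decay incidence (% fruit with lesions) was scored at 5 d for mandarins and 7 d for oranges. Three replicates of 40 fruit were used; arcsin-transformed data were compared by LSD, p ≤ 0.05.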

Penicillium digitatum [6] = experiment: Fungicidal activity against Penicillium digitatum infected Valenica oranges assessed as fruit weight loss at 600 mg/L treated for 1 min at 20 degC postharvest at 20 hr after fungal conidial inoculation measured after 14 days of storage at 17 degC in presence of 2% SBC (water Rvb = 8.02%); assay type: functional
Fruit [7] = experiment: Drug residues in Citrus sinensis cvs. Valencia late (Valencia oranges) at 400 mg/L treated for 1 min at 40 degC postharvest measured immediately post-drug treatment in presence of 0.5% SBC by GC analysis; assay type: ADME; outline: as §2
Penicillium digitatum [8] = experiment: as §3, with “600” for “400”, “20” for “40”, “20.8%)” for “14.2%)”; assay type: functional; outline: as §4
Penicillium digitatum [9] = experiment: Fungicidal activity against Penicillium digitatum infected Valenica oranges assessed as fruit weight loss at 600 mg/L treated for 1 min at 20 degC postharvest at 20 hr after fungal conidial inoculation measured after 21 days of storage at 17 degC (water Rvb = 7.98%); assay type: functional
Penicillium digitatum [10] = experiment: as §3, with “TBZ-resistant” for “TBZ-sensitive”, “Nova mandarins” for “Valencia oranges”, “5” for “7”, “1%” for “2%”, “76.7%)” for “14.2%)”; assay type: functional
Penicillium digitatum [11] = experiment: Fungicidal activity against Penicillium digitatum infected Valenica oranges assessed as fruit weight loss at 400 mg/L treated for 1 min at 40 degC postharvest at 20 hr after fungal conidial inoculation measured after 21 days of storage at 17 degC (water Rvb = 8.83%); assay type: functional
Penicillium digitatum [12] = experiment: as §3, with “Nova mandarins” for “Valencia oranges”, “5” for “7”, “88.3%)” for “14.2%)”; assay type: functional; outline: as §4
Penicillium digitatum [13] = experiment: Fungicidal activity against Penicillium digitatum infected Valenica oranges assessed as fruit weight loss at 600 mg/L treated for 1 min at 20 degC postharvest at 20 hr after fungal conidial inoculation measured after 7 days of storage at 17 degC in presence of 1% SBC (water Rvb = 3.89%); assay type: functional
Fruit [14] = experiment: Drug residues in Citrus sinensis cvs. Valencia late (Valencia oranges) at 600 mg/L treated for 1 min at 20 degC postharvest measured immediately post-drug treatment in presence of 2% SBC by GC analysis; assay type: ADME; outline: as §2
Penicillium digitatum [15] = experiment: as §3, with “Nova mandarins” for “Valencia oranges”, “600” for “400”, “20” for “40”, “5” for “7”, “96.7%)” for “14.2%)”; assay type: functional; outline: as §4
Fruit surface = experiment: Drug residues on Citrus sinensis cvs. Salustiana (Salustiana oranges) fruit surface at 600 mg/L treated for 1 min at 20 degC postharvest measured after overnight incubation at 17 degC by GC analysis; assay type: ADME
Outline: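 'Salustiana' oranges were washed with water and air-dried. They were dipped 1 or 3 min in TBZ 600 mg/L at 20 or 50 °C, or 1 min in TBZ 600 mg/L plus 2% SBC at 20 °C, then dried overnight at 17 °C in the dark. Surface residue was taken by water extraction and wax residue by chloroform extraction. Inner residue was measured in fruit after both extractions. Extracts were dried under N2, taken up in acetone and analysed by GC. Values are mg/kg on a whole-fruit basis.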

Penicillium digitatum [16] = experiment: Fungicidal activity against Penicillium digitatum infected Valenica oranges assessed as fruit weight loss at 400 mg/L treated for 1 min at 40 degC postharvest at 20 hr after fungal conidial inoculation measured after 14 days of storage at 17 degC in presence of 1% SBC (water Rvb = 8.68%); assay type: functional
Penicillium digitatum [17] = experiment: Fungicidal activity against TBZ-sensitive Penicillium digitatum infected Valencia oranges assessed as postharvest green mold incidence at 200 mg/L treated for 1 min at 50 degC at 20 hr after fungal conidial inoculation measured after 7 days of storage at 20 degC (water Rvb = 53.3%); assay type: functional; outline: as §4
Fruit [18] = experiment: Drug residues in Citrus sinensis cvs. Valencia late (Valencia oranges) at 200 mg/L treated for 1 min at 50 degC postharvest measured immediately post-drug treatment by GC analysis; assay type: ADME; outline: as §2
Fruit [19] = experiment: Total drug residues in Citrus sinensis cvs. Salustiana (Salustiana oranges) fruit at 600 mg/L treated for 1 min at 20 degC postharvest measured after overnight incubation at 17 degC by GC analysis; assay type: ADME; outline: as §1
Fruit [20] = experiment: Drug residues in Citrus sinensis cvs. Valencia late (Valencia oranges) at 400 mg/L treated for 1 min at 40 degC postharvest measured immediately post-drug treatment in presence of 1% SBC by GC analysis; assay type: ADME; outline: as §2

c1ccc2[nH]c(-c3cscn3)nc2c1 [THIABENDAZOLE]
Drug uptake (Fruit [1]): 1.6 mg/kg
Drug uptake (Fruit [2]): 0.87 mg/kg
Drug uptake (Fruit [3]): 0.58 mg/kg
Activity (Penicillium digitatum [4]): 8.47%
Activity (Penicillium digitatum [5]): 12.5%
Activity (Penicillium digitatum [6]): 9.38%
Drug uptake (Fruit [7]): 0.79 mg/kg
Activity (Penicillium digitatum [8]): 2.5%
Activity (Penicillium digitatum [9]): 8.85%
Activity (Penicillium digitatum [10]): 40%
Activity (Penicillium digitatum [11]): 8.96%
Activity (Penicillium digitatum [12]): 3.3%
Activity (Penicillium digitatum [13]): 4.33%
Drug uptake (Fruit [14]): 1.22 mg/kg
Activity (Penicillium digitatum [15]): 0%
Drug uptake (Fruit surface): 0.68 mg/kg
Activity (Penicillium digitatum [16]): 8.11%
Activity (Penicillium digitatum [17]): 5.8%
Drug uptake (Fruit [18]): 0.45 mg/kg
Drug uptake (Fruit [19]): 1.04 mg/kg
Drug uptake (Fruit [20]): 0.75 mg/kg
